Experimental data from ChEMBL document CHEMBL5143726, “Neutrophil Elastase-Activatable Prodrugs Based on an Alkoxyamine Platform to Deliver Alkyl Radicals Cytotoxic to Tumor Cells” (J Med Chem, 2022).
Activity calls are given as the source filed them. The rule behind the calls is not given here. Where a SMILES comes first, the peptide text is derived from it.

Assays:
U-87 MG [1] = test: Cytotoxicity against human U87 cells assessed as reduction in cell viability measured after 24 to 72 hrs in presence of human neutrophil elastase by PrestoBlue reagent based assay; format: functional; settings: dose 100-400 µM, time 24-72 hrs; for Activity: U-87MG ATCC, DDE = dose-dependent effect; for CC50: read-out: LC50 (the source's name)
Outline: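 U87 cells cultured 48 h, medium changed to serum-free DMEM; prodrug (0–400 μM) plus human neutrophil elastase 0.68 μM added, 1 h incubation, then 10% serum added to stop enzyme and cells held 24, 48 or 72 h. Viability via resazurin (PrestoBlue), 30 min at 37 °C, fluorescence ex 560/em 590 nm.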

[2] = Prodrug activation assessed as human neutrophil elastase mediated DBNO release by EPR spectometric analysis
Outline: (§1)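 Human neutrophil elastase (20 nM final) with prodrug (300 μM final) in 50 mM HEPES, 150 mM NaCl, 5 mM CaCl2, 0.05% IGEPAL, pH 7.4, in capillaries at 37 °C; released stable nitroxide (TEMPO or DBNO) quantified by EPR against internal spectrometer calibration.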

U-87 MG [3] = test: Cytotoxicity against human U87 cells assessed as reduction in cell viability at 400 uM measured after 48 hrs in absence of human neutrophil elastase by PrestoBlue reagent based assay; format: functional; settings: U-87MG ATCC
Outline: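 U87 glioblastoma cells grown 48 h in DMEM/10% FBS, then switched to serum-free DMEM; prodrug (400 μM) added without elastase, serum restored to 10% after 1 h, cells kept 48 h at 37 °C. Viability by resazurin (PrestoBlue) reduction, 30 min at 37 °C, fluorescence ex 560/em 590 nm.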

[4] = Prodrug activation assessed as human neutrophil elastase mediated TEMPO release by EPR spectometric analysis; outline: as §1
U-87 MG [5] = test: Induction of apoptosis in human U87 cells assessed as activation of caspase3/7 at 75 to 250 uM measured after 48 hrs in presence of human neutrophil elastase by luminescence based multimode microplate reader assay; format: functional, cell-based; settings: U-87MG ATCC, dose 75-250 µM
Outline: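 U87 cells in serum-free DMEM given alkoxyamine (75, 150, 250 μM) plus HNE 0.68 μM for 1 h, then 10% serum added; sampled at 1, 3, 7, 24, 48 h. Caspase 3/7 read by lytic luminogenic substrate reagent, 15 min at room temperature, luminescence. Controls: HNE alone, cells alone, doxorubicin 2 μM.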

U-87 MG [6] = test: Induction of apoptosis in human U87 cells assessed as phosphatidylserine translocation at 75 to 250 uM measured after 48 hrs in presence of human neutrophil elastase; format: functional, cell-based; settings: U-87MG ATCC, dose 75-250 µM
Outline: (§2)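 Serum-free U87 exposure to alkoxyamine 75, 150 or 250 μM with HNE 0.68 μM for 1 h, then 10% serum; followed 1–48 h. Live-cell RealTime-Glo reagent added, 60 min at 37 °C: annexin V phosphatidylserine binding by luminescence, membrane loss by cell-impermeant DNA dye fluorescence (ex 485/em 530 nm). Controls: HNE alone, untreated cells, doxorubicin 2 μM.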

U-87 MG [7] = test: Induction of apoptosis in human U87 cells assessed as reduction in cell membrane integrity at 75 to 250 uM measured after 48 hrs in presence of human neutrophil elastase; format: functional, cell-based; settings: U-87MG ATCC, dose 75-250 µM; outline: as §2
U-87 MG [8] = test: Cytotoxicity against human U87 cells assessed as cell viability at 100 to 400 uM measured after 24 to 72 hrs in absence of human neutrophil elastase by PrestoBlue reagent based assay; format: functional, U-87MG ATCC; settings: dose 100-400 µM, time 24-72 hrs
Outline: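 U87 glioblastoma (DMEM, 10% FBS, 37 °C, 5% CO2) seeded 48 h, medium swapped to serum-free DMEM; prodrug 0–400 μM added without elastase, 1 h, then 10% serum restored; incubation 24, 48 or 72 h. Viability by resazurin-to-resorufin conversion (PrestoBlue, 1/10 volume, 30 min 37 °C), fluorescence ex 560/em 590 nm.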

[9] = Prodrug activation assessed as urokinase mediated TEMPO release

SMILES	Activity (U-87 MG [1])	CC50 (U-87 MG [1]) [µM]	Drug metabolism [2]	Activity (U-87 MG [3])	Drug metabolism [4]	Activity (U-87 MG [5])	Activity (U-87 MG [6])	Activity (U-87 MG [7])	Activity (U-87 MG [8]) [%]	Drug metabolism [9]
CC(ON(C(C)(C)C)C(C)(C)C)c1ccc(NC(=O)[C@@H](NC(=O)[C@@H]2CCCN2C(=O)[C@H](C)NC(=O)[C@H](C)NC(=O)CCC(=O)O)C(C)C)cc1 (some centres not stated) (HELM PEPTIDE1{[O=C(O)CCC(=O)[*:2]].A.A.P.V.[CC(ON(C(C)(C)C)C(C)(C)C)c1ccc(N[*:1])cc1]}$$$$V2.0)	Dde	150	Metabolite_Detected							
CC(ON(C(C)(C)C)C(C)(C)C)c1ccc(OC(=O)[C@@H](NC(=O)[C@@H]2CCCN2C(=O)[C@H](C)NC(=O)[C@H](C)NC(=O)CCC(=O)O)C(C)C)cc1 (some centres not stated) (HELM PEPTIDE1{[O=C(O)CCC(=O)[*:2]].A.A.P.V.[CC(ON(C(C)(C)C)C(C)(C)C)c1ccc(O[*:1])cc1]}$$$$V2.0)	Dde	150	Metabolite_Detected							
CC(ON1C(C)(C)CCCC1(C)C)c1ccc(OC(=O)[C@@H](NC(=O)[C@@H]2CCCN2C(=O)[C@H](C)NC(=O)[C@H](C)NC(=O)CCC(=O)O)C(C)C)cc1 (some centres not stated) (HELM PEPTIDE1{[O=C(O)CCC(=O)[*:2]].A.A.P.V.[CC(ON1C(C)(C)CCCC1(C)C)c1ccc(O[*:1])cc1]}$$$$V2.0)		150		Active	Metabolite_Detected					
CC(ON1C(C)(C)CCCC1(C)C)c1ccc(NC(=O)[C@@H](NC(=O)[C@@H]2CCCN2C(=O)[C@H](C)NC(=O)[C@H](C)NC(=O)CCC(=O)O)C(C)C)cc1 (some centres not stated) (HELM PEPTIDE1{[O=C(O)CCC(=O)[*:2]].A.A.P.V.[CC(ON1C(C)(C)CCCC1(C)C)c1ccc(N[*:1])cc1]}$$$$V2.0)	Dde	150			Metabolite_Detected	Active	Active	Active	100	Metabolite_Notdetected
